Laboratory results reported in ChEMBL document CHEMBL1255190, “The selected flavonol glycoside derived from Sophorae Flos improves glucose uptake and inhibits adipocyte differentiation via activation AMPK in 3T3-L1 cells” (Bioorg Med Chem Lett, 2010).
Active and inactive are the calls of the source. No cut-off for these calls is given here.

Key:
Format in all cases: cell-based
[1] = molecular target: 5'-AMP-activated protein kinase catalytic subunit alpha-2 (Mus musculus) (UniProt Q8BRK8); experiment: Induction of AMPK-mediated ACC phosphorylation in mouse 3T3L1 cells at 10 uM by Western blotting; details: 3T3-L1
Sequence of 5'-AMP-activated protein kinase catalytic subunit alpha-2 (Mus musculus) (Q8BRK8 whole entry): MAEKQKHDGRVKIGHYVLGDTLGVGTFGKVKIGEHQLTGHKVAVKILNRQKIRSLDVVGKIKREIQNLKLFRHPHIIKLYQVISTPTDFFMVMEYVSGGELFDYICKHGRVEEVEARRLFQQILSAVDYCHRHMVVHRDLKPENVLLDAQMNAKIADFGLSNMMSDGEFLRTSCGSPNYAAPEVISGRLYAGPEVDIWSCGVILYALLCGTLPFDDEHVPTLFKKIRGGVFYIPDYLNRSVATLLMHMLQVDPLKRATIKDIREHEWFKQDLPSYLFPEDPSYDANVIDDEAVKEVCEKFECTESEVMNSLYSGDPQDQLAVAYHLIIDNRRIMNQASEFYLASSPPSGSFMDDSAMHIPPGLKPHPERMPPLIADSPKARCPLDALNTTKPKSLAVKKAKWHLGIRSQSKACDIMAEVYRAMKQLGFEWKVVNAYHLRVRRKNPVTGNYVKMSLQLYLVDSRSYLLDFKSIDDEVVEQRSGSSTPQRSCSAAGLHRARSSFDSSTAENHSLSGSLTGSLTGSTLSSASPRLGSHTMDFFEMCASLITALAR
In short: (§1)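 Mouse 3T3-L1 cells exposed to test compound at 10 uM. Phosphorylated AMPK and its downstream target ACC were detected by western blot. Experiments were run in triplicate, with data given as means ± S.D. Groups were compared by one-way ANOVA with the Newman-Keuls test, significance p < 0.05.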

[2] = molecular target: 5'-AMP-activated protein kinase catalytic subunit alpha-2 (Mus musculus) (UniProt Q8BRK8); experiment: Induction of AMPK phosphorylation in mouse 3T3L1 cells at 10 uM by Western blotting; details: 3T3-L1; in short: as §1
3T3-L1 = experiment: Cytotoxicity against mouse 3T3L1 cells at 20 uM after 24 hrs; details: 3t3-l1, 24 h
In short: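 3T3-L1 cells exposed to compounds at 5-100 uM for 24 h. Viability was assessed under Mosmann's conditions.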

[3] = molecular target: 5'-AMP-activated protein kinase catalytic subunit alpha-2 (Mus musculus) (UniProt Q8BRK8); experiment: Inhibition of AMPK-mediated adipocyte differentiation in mouse 3T3L1 cells; details: 3T3-L1
In short: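 Compound (0, 5, 10 or 20 uM) co-applied with MDI differentiation medium on day 0 for 48 h. Differentiation ended at day 6 and lipid droplets were stained with Oil red O. Triplicate runs, means ± S.D.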

[4] = molecular target: 5'-AMP-activated protein kinase catalytic subunit alpha-2 (Mus musculus) (UniProt Q8BRK8); experiment: Inhibition of AMPK in mouse 3T3L1 cells assessed as inhibition of SREBP1c level by Western blotting; details: 3T3-L1
In short: (§2)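 Western blot of lysates from 3T3-L1 cells undergoing MDI-induced differentiation. Cells received 0, 5, 10 or 20 uM from day 0. Probed for FAS, SREBP-1c, C/EBPa and PPARgamma. Triplicate runs; one-way ANOVA with Newman-Keuls test.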

[5] = molecular target: 5'-AMP-activated protein kinase catalytic subunit alpha-2 (Mus musculus) (UniProt Q8BRK8); experiment: Inhibition of AMPK in mouse 3T3L1 cells assessed as inhibition of PPARgamma level by Western blotting; details: 3T3-L1; in short: as §2
[6] = molecular target: 5'-AMP-activated protein kinase catalytic subunit alpha-2 (Mus musculus) (UniProt Q8BRK8); experiment: Inhibition of AMPK-mediated glucose uptake in mouse 3T3L1 cells; details: 3T3-L1
In short: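 Differentiated 3T3-L1 adipocytes incubated 1 h with 5, 10 or 20 uM, with 200 nM insulin as reference. 2-Deoxy-D-[3H]-glucose uptake was then measured. For AMPK dependence, 10 uM was tested with or without compound C (10 uM). Triplicate runs, means ± S.D., p<0.05.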

[7] = molecular target: 5'-AMP-activated protein kinase catalytic subunit alpha-2 (Mus musculus) (UniProt Q8BRK8); experiment: Inhibition of AMPK in mouse 3T3L1 cells assessed as inhibition of C/EBPalpha gene expression by RT-PCR; details: 3T3-L1
In short: (§3)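 MDI-induced differentiating 3T3-L1 cells were given 0, 5, 10 or 20 uM. Per the legend, cells were treated for 6 h. RNA was extracted with Trizol and RT-PCR run with specific primers for the adipogenic markers. Triplicate runs; one-way ANOVA with Newman-Keuls test.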

[8] = molecular target: 5'-AMP-activated protein kinase catalytic subunit alpha-2 (Mus musculus) (UniProt Q8BRK8); experiment: Inhibition of AMPK in mouse 3T3L1 cells assessed as inhibition of PPARgamma gene expression by RT-PCR; details: 3T3-L1; in short: as §3
[9] = molecular target: 5'-AMP-activated protein kinase catalytic subunit alpha-2 (Mus musculus) (UniProt Q8BRK8); experiment: Inhibition of AMPK in mouse 3T3L1 cells assessed as inhibition of C/EBPalpha level by Western blotting; details: 3T3-L1; in short: as §2
[10] = molecular target: 5'-AMP-activated protein kinase catalytic subunit alpha-2 (Mus musculus) (UniProt Q8BRK8); experiment: Inhibition of AMPK in mouse 3T3L1 cells assessed as inhibition of FAS gene expression by RT-PCR; details: 3T3-L1; in short: as §3
[11] = molecular target: 5'-AMP-activated protein kinase catalytic subunit alpha-2 (Mus musculus) (UniProt Q8BRK8); experiment: Inhibition of AMPK in mouse 3T3L1 cells assessed as inhibition of FAS level by Western blotting; details: 3T3-L1; in short: as §2

| SMILES | Activity (3T3-L1) | Activity [3] | other results |
| --- | --- | --- | --- |
| O=c1c(O)c(-c2ccc(O)c(O)c2)oc2cc(O)cc(O)c12 [QUERCETIN] | Non-toxic | Active | Activity [1]: Active; Activity [2]: Active |
| C[C@@H]1O[C@@H](OC[C@H]2O[C@@H](Oc3c(-c4ccc(O)c(O)c4)oc4cc(O)cc(O)c4c3=O)[C@H](O)[C@@H](O)[C@@H]2O)[C@H](O)[C@H](O[C@@H]2OC[C@@H](O)[C@H](O)[C@H]2O)[C@H]1O | Non-toxic | Active |  |
| O=c1c(O)c(-c2ccc(O)cc2)oc2cc(O)cc(O)c12 [KAEMPFEROL] | Non-toxic | Active |  |
| C[C@@H]1O[C@@H](OC[C@H]2O[C@@H](Oc3c(-c4ccc(O)c(O)c4)oc4cc(O)cc(O)c4c3=O)[C@H](O)[C@@H](O)[C@@H]2O)[C@H](O)[C@H](O[C@@H]2O[C@H](CO)[C@@H](O)[C@H](O)[C@H]2O)[C@H]1O | Non-toxic | Active | Activity [4]: Dose-dependent effect; Activity [1]: Active; Activity [2]: Active; Activity [5]: Dose-dependent effect; Activity [6]: Active; Activity [7]: Active; Activity [8]: Active; Activity [9]: Dose-dependent effect; Activity [10]: Active; Activity [11]: Dose-dependent effect |
| C[C@@H]1O[C@@H](OC[C@H]2O[C@@H](Oc3c(-c4ccc(O)c(O)c4)oc4cc(O)cc(O)c4c3=O)[C@H](O)[C@@H](O)[C@@H]2O)[C@H](O)[C@H](O)[C@H]1O [RUTIN] | Non-toxic | Active |  |
| O=c1c(O[C@@H]2O[C@H](CO)[C@@H](O)[C@H](O)[C@H]2O)c(-c2ccc(O)cc2)oc2cc(O)cc(O)c12 [ASTRAGALIN] | Non-toxic | Active |  |
| O=c1c(O[C@@H]2O[C@H](CO)[C@@H](O)[C@H](O)[C@H]2O)c(-c2ccc(O)c(O)c2)oc2cc(O)cc(O)c12 [ISOQUERCETIN] | Non-toxic | Active |  |
| COc1cc(-c2oc3cc(O)cc(O)c3c(=O)c2O[C@@H]2O[C@H](CO[C@@H]3O[C@@H](C)[C@H](O)[C@@H](O)[C@H]3O)[C@@H](O)[C@H](O)[C@H]2O)ccc1O [NARCISSIN] | Non-toxic | Active |  |
| O=c1c(O)c(-c2ccc(O)c(O)c2)oc2cc(O)cc(O[C@@H]3O[C@H](CO)[C@@H](O)[C@H](O)[C@H]3O)c12 | Non-toxic | Active |  |
